Data published in ChEMBL document CHEMBL2390913, “In vitro biosynthesis, isolation, and identification of predominant metabolites of 2-(4-(2-hydroxyethoxy)-3,5-dimethylphenyl)-5,7-dimethoxyquinazolin-4(3H)-one (RVX-208)” (Eur J Med Chem, 2013).

Experiments:
Liver microsomes = assay: Drug metabolism in human liver microsomes assessed as M5 metabolite level at 100 uM after 4 hrs by LC/MS analysis in presence of UDPGA; type: ADME, Microsome
Outline: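 Human liver microsomes under the screening protocol. Mix: 0.50 mg protein in 0.5 mL, 100 mM potassium phosphate pH 7.4, NADPH regenerating system, 5 mM UDPGA, 5 mM D-saccharic acid lactone. Microsomes were pre-incubated with alamethicin and the mix pre-warmed 5 min at 37 °C. After 4 h at 37 °C, the reaction was diluted with cold methanol and centrifuged. The filtered supernatant went to analytical HPLC; the M5 fraction was taken for MS/MS.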

[1] = Drug metabolism in New Zealand White rabbit liver S9 fraction assessed per 20 mg of protein at 1 mM after 24 hrs by LC/MS analysis in presence of UDPGA; type: ADME, subcellular, Oryctolagus cuniculus; conditions: read-out: Drug metabolism
Outline: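 Scale-up reaction with rabbit liver S9. Each mix was 10 mL with 20 mg S9 protein, 100 mM potassium phosphate pH 7.4, 1 mM substrate (from a 0.1 M DMSO stock), an NADPH regenerating system (1.3 mM NADP+, 3.3 mM glucose-6-phosphate, 0.4 U/mL G6PDH, 3.3 mM MgCl2) and 10 mM UDPGA. Six parallel vials were shaken 24 h at 37 °C, then pooled, methanol-quenched, and passed through C18 SPE and prep HPLC.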

[2] = Drug metabolism in calf liver microsomes assessed per 4 mg/ml of protein at 0.5 mM after 24 hrs by LC-MS/MS analysis in presence of 5 mM UDPGA; type: ADME, Bos taurus, Microsome; conditions: cattle, read-out: Drug metabolism
Outline: (§1)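 Optimization incubations with rabbit or calf liver microsomes or rabbit S9. Final substrate was 0.2, 0.5 or 2 mM, from DMSO stocks diluted 100-fold. Protein was 1 or 4 mg/mL and UDPGA 5 or 25 mM. Other components were 100 mM potassium phosphate pH 7.4 and an NADPH regenerating system. Microsomes were pre-treated on ice with alamethicin. Reactions ran at 37 °C, were stopped with methanol, processed, and analysed by LC/MS.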

[3] = Drug metabolism in calf liver microsomes assessed per 4 mg/ml of protein at 2 mM after 24 hrs by LC-MS/MS analysis in presence of 5 mM UDPGA; type: ADME, Bos taurus, Microsome; conditions: cattle, read-out: Drug metabolism; outline: as §1
[4] = Drug metabolism in calf liver microsomes assessed per mg/ml of protein at 2 mM after 24 hrs by LC-MS/MS analysis in presence of 5 mM UDPGA; type: ADME, Bos taurus, Microsome; conditions: cattle, read-out: Drug metabolism; outline: as §1
[5] = Drug metabolism in New Zealand White rabbit liver S9 fraction assessed per mg/ml of protein at 0.2 mM after 24 hrs by LC-MS/MS analysis in presence of 25 mM UDPGA; type: ADME, subcellular, Oryctolagus cuniculus; conditions: read-out: Drug metabolism; outline: as §1
[6] = Drug metabolism in New Zealand White rabbit liver S9 fraction assessed per mg/ml of protein at 0.5 mM after 24 hrs by LC-MS/MS analysis in presence of 25 mM UDPGA; type: ADME, subcellular, Oryctolagus cuniculus; conditions: read-out: Drug metabolism; outline: as §1
[7] = Drug metabolism in New Zealand White rabbit liver S9 fraction assessed per mg/ml of protein at 2 mM after 24 hrs by LC-MS/MS analysis in presence of 25 mM UDPGA; type: ADME, subcellular, Oryctolagus cuniculus; conditions: read-out: Drug metabolism; outline: as §1
[8] = Drug metabolism in New Zealand White rabbit liver S9 fraction assessed per 4 mg/ml of protein at 0.5 mM after 24 hrs by LC-MS/MS analysis in presence of 25 mM UDPGA; type: ADME, subcellular, Oryctolagus cuniculus; conditions: read-out: Drug metabolism; outline: as §1
[9] = Drug metabolism in New Zealand White rabbit liver S9 fraction assessed per 4 mg/ml of protein at 2 mM after 24 hrs by LC-MS/MS analysis in presence of 25 mM UDPGA; type: ADME, subcellular, Oryctolagus cuniculus; conditions: read-out: Drug metabolism; outline: as §1
[10] = Drug metabolism in New Zealand White rabbit liver S9 fraction assessed per mg/ml of protein at 0.2 mM after 24 hrs by LC-MS/MS analysis in presence of 5 mM UDPGA; type: ADME, subcellular, Oryctolagus cuniculus; conditions: read-out: Drug metabolism; outline: as §1
[11] = Drug metabolism in New Zealand White rabbit liver S9 fraction assessed per mg/ml of protein at 0.5 mM after 24 hrs by LC-MS/MS analysis in presence of 5 mM UDPGA; type: ADME, subcellular, Oryctolagus cuniculus; conditions: read-out: Drug metabolism; outline: as §1
[12] = Drug metabolism in New Zealand White rabbit liver S9 fraction assessed per mg/ml of protein at 2 mM after 24 hrs by LC-MS/MS analysis in presence of 5 mM UDPGA; type: ADME, subcellular, Oryctolagus cuniculus; conditions: read-out: Drug metabolism; outline: as §1
[13] = Drug metabolism in New Zealand White rabbit liver S9 fraction assessed per 4 mg/ml of protein at 0.5 mM after 24 hrs by LC-MS/MS analysis in presence of 5 mM UDPGA; type: ADME, subcellular, Oryctolagus cuniculus; conditions: read-out: Drug metabolism; outline: as §1
[14] = Drug metabolism in New Zealand White rabbit liver S9 fraction assessed per 4 mg/ml of protein at 2 mM after 24 hrs by LC-MS/MS analysis in presence of 5 mM UDPGA; type: ADME, subcellular, Oryctolagus cuniculus; conditions: read-out: Drug metabolism; outline: as §1
[15] = Drug metabolism in New Zealand White rabbit liver microsomes assessed per mg/ml of protein at 0.2 mM after 24 hrs by LC-MS/MS analysis in presence of 25 mM UDPGA; type: ADME, Oryctolagus cuniculus, Microsome; conditions: read-out: Drug metabolism; outline: as §1
[16] = Drug metabolism in New Zealand White rabbit liver microsomes assessed per mg/ml of protein at 0.5 mM after 24 hrs by LC-MS/MS analysis in presence of 25 mM UDPGA; type: ADME, Oryctolagus cuniculus, Microsome; conditions: read-out: Drug metabolism; outline: as §1
[17] = Drug metabolism in New Zealand White rabbit liver microsomes assessed per mg/ml of protein at 2 mM after 24 hrs by LC-MS/MS analysis in presence of 25 mM UDPGA; type: ADME, Oryctolagus cuniculus, Microsome; conditions: read-out: Drug metabolism; outline: as §1
[18] = Drug metabolism in New Zealand White rabbit liver microsomes assessed per 4 mg/ml of protein at 0.5 mM after 24 hrs by LC-MS/MS analysis in presence of 25 mM UDPGA; type: ADME, Oryctolagus cuniculus, Microsome; conditions: read-out: Drug metabolism; outline: as §1
[19] = Drug metabolism in New Zealand White rabbit liver microsomes assessed per 4 mg/ml of protein at 2 mM after 24 hrs by LC-MS/MS analysis in presence of 25 mM UDPGA; type: ADME, Oryctolagus cuniculus, Microsome; conditions: read-out: Drug metabolism; outline: as §1
[20] = Drug metabolism in New Zealand White rabbit liver microsomes assessed per mg/ml of protein at 0.2 mM after 24 hrs by LC-MS/MS analysis in presence of 5 mM UDPGA; type: ADME, Oryctolagus cuniculus, Microsome; conditions: read-out: Drug metabolism; outline: as §1
[21] = Drug metabolism in New Zealand White rabbit liver microsomes assessed per mg/ml of protein at 0.5 mM after 24 hrs by LC-MS/MS analysis in presence of 5 mM UDPGA; type: ADME, Oryctolagus cuniculus, Microsome; conditions: read-out: Drug metabolism; outline: as §1
[22] = Drug metabolism in New Zealand White rabbit liver microsomes assessed per mg/ml of protein at 2 mM after 24 hrs by LC-MS/MS analysis in presence of 5 mM UDPGA; type: ADME, Oryctolagus cuniculus, Microsome; conditions: read-out: Drug metabolism; outline: as §1
[23] = Drug metabolism in New Zealand White rabbit liver microsomes assessed per 4 mg/ml of protein at 0.5 mM after 24 hrs by LC-MS/MS analysis in presence of 5 mM UDPGA; type: ADME, Oryctolagus cuniculus, Microsome; conditions: read-out: Drug metabolism; outline: as §1
[24] = Drug metabolism in New Zealand White rabbit liver microsomes assessed per 4 mg/ml of protein at 2 mM after 24 hrs by LC-MS/MS analysis in presence of 5 mM UDPGA; type: ADME, Oryctolagus cuniculus, Microsome; conditions: read-out: Drug metabolism; outline: as §1
[25] = Activity at human recombinant glucuronyl transferase at 100 uM after 1 to 24 hrs by LC-MS/MS analysis in presence of UDPGA; type: ADME
Outline: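 Recombinant human UDP-glucuronyl transferases. The mix held 100 mM potassium phosphate pH 7.4, 3.3 mM MgCl2, 5 mM UDPGA, and enzyme protein at 0.025–1 mg/mL depending on the enzyme. Substrate came from a 10 mM methanol stock. Mixtures were pre-warmed 5 min at 37 °C, the enzyme was added, and they were shaken at 37 °C for 1, 6 or 24 h. Methanol quench, centrifugation, filtration, drying, resuspension, LC/MS.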

- Drug metabolism (Liver microsomes): Active
- metabolised at 24 h, 1000 µM [1]: 22%
- metabolised at 24 h, 500 µM [2]: 56%
- metabolised at 24 h, 2000 µM [3]: 50.1%
- metabolised at 24 h, 2000 µM [4]: 40.9%
- metabolised at 24 h, 200 µM [5]: 21.4%
- metabolised at 24 h, 500 µM [6]: 25.7%
- metabolised at 24 h, 2000 µM [7]: 16.7%
- metabolised at 24 h, 500 µM [8]: 41.3%
- metabolised at 24 h, 2000 µM [9]: 35.2%
- metabolised at 24 h, 200 µM [10]: 22.3%
- metabolised at 24 h, 500 µM [11]: 23.2%
- metabolised at 24 h, 2000 µM [12]: 17.5%
- metabolised at 24 h, 500 µM [13]: 33%
- metabolised at 24 h, 2000 µM [14]: 30.3%
- metabolised at 24 h, 200 µM [15]: 49.7%
- metabolised at 24 h, 500 µM [16]: 49.4%
- metabolised at 24 h, 2000 µM [17]: 39.7%
- metabolised at 24 h, 500 µM [18]: 54.3%
- metabolised at 24 h, 2000 µM [19]: 48.9%
- metabolised at 24 h, 200 µM [20]: 34.6%
- metabolised at 24 h, 500 µM [21]: 39.5%
- metabolised at 24 h, 2000 µM [22]: 38.4%
- metabolised at 24 h, 500 µM [23]: 24.1%
- metabolised at 24 h, 2000 µM [24]: 30%
- Activity [25]: < 1%
Compound: COc1cc(OC)c2c(=O)[nH]c(-c3cc(C)c(OCCO)c(C)c3)nc2c1 [APABETALONE]
